Tests used:
[1] = molecular target: T1, Inhibitor of nuclear factor kappa-B kinase subunit alpha (Homo sapiens) (UniProt O15111); experiment: Inhibition of human IKKalpha at 100 uM using ERLLDDRHDSGLDSMKDEE as substrate after 60 mins in presence of ATP by ADP-Glo kinase assay relative to control
T1 sequence (whole entry): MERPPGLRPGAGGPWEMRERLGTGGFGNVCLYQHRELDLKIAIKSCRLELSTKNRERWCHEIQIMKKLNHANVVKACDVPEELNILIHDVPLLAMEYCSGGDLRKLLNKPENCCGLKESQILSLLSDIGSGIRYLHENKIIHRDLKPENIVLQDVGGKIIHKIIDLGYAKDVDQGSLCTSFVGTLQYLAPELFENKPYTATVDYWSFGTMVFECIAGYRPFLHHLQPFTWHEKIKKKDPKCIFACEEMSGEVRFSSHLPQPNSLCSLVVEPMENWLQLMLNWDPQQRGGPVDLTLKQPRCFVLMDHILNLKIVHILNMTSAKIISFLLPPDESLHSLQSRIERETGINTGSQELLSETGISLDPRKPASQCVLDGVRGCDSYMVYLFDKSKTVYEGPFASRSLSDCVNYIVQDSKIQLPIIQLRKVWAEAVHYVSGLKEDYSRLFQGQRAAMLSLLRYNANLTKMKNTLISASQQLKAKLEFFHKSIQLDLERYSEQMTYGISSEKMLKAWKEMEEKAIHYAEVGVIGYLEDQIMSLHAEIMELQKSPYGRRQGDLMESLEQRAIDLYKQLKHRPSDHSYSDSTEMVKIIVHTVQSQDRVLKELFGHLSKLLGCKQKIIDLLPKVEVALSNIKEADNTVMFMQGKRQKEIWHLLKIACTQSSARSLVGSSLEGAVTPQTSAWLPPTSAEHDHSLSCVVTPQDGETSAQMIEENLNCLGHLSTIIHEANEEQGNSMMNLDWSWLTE

[2] = molecular target: T2, Mitogen-activated protein kinase kinase kinase 14 (Homo sapiens, UniProt Q99558); experiment: Inhibition of human NIK at 100 uM using AKDVDQGSLCTSFVGTLQY as substrate after 60 mins in presence of ATP by ADP-Glo kinase assay relative to control
Target sequence in this assay (Q99558 whole entry, looked up): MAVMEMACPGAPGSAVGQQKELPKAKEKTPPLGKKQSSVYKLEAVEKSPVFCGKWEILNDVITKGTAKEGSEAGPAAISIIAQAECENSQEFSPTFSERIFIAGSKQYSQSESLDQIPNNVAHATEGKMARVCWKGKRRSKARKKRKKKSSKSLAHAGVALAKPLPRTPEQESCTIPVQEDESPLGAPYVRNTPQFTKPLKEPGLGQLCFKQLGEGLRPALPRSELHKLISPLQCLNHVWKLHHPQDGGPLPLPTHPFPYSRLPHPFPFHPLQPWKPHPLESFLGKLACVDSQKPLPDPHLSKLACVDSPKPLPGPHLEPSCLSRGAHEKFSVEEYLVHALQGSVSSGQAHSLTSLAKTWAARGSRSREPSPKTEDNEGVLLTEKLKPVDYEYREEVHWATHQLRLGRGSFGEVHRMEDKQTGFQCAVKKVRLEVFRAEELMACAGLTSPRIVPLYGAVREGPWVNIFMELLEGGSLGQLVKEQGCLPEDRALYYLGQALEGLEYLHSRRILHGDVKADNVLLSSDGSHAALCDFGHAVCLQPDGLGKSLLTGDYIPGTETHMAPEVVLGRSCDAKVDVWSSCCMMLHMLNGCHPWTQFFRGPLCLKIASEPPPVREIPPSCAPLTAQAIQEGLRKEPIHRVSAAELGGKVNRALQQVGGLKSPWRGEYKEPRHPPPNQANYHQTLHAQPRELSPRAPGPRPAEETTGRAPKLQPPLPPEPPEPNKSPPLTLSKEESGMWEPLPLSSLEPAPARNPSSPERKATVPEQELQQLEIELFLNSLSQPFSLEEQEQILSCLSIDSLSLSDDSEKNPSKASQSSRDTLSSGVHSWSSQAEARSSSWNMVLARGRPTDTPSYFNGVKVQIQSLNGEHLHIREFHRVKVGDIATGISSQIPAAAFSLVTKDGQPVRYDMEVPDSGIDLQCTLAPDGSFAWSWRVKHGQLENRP

MDA-MB-231 = experiment: Cytotoxicity against human MDA-MB-231 cells after 72 hrs by CellTox green assay; type: cell-based; conditions: MDA-MB-231, 72 h
Outline: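 MDA-MB-231 cells (5×10^3/well) exposed to 0.001 - 100 µM compound or DMSO vehicle for 72 h. Membrane-integrity loss read by CellTox green fluorescence. IC50 taken by nonlinear regression; mean ± SD of three independent experiments.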

[3] = molecular target: T3, Inhibitor of nuclear factor kappa-B kinase subunit beta (Homo sapiens, UniProt O14920); experiment: Inhibition of human IKKbeta using ERLLDDRHDSGLDSMKDEE as substrate after 60 mins in presence of ATP by ADP-Glo kinase assay
T3 sequence (O14920 whole entry): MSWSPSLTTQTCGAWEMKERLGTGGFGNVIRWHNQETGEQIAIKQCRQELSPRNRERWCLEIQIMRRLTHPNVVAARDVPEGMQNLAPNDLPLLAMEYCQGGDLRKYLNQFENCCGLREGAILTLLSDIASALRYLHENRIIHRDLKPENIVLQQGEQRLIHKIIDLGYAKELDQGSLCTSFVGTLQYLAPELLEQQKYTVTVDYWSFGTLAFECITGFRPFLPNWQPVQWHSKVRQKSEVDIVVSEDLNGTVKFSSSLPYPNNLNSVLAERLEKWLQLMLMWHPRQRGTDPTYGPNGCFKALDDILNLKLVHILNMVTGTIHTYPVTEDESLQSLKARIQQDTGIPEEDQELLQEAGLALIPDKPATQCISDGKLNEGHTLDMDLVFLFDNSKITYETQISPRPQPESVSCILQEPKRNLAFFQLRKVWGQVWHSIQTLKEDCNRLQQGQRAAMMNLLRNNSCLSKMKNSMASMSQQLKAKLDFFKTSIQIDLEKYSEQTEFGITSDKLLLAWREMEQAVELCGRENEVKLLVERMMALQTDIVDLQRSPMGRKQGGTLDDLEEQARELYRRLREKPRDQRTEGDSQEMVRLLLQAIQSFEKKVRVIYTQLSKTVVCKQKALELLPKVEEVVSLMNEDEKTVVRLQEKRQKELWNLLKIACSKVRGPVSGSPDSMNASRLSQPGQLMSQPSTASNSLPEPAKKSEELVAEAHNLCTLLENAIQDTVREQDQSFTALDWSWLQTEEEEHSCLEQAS

[4] = molecular target: T4, Inhibitor of nuclear factor kappa-B kinase subunit alpha (Homo sapiens, UniProt O15111); experiment: Inhibition of human IKKalpha using ERLLDDRHDSGLDSMKDEE as substrate after 60 mins in presence of ATP by ADP-Glo kinase assay
T4 sequence (O15111 whole entry): T1 sequence (whole entry)

[5] = molecular target: T2, Mitogen-activated protein kinase kinase kinase 14; experiment: Inhibition of human NIK using AKDVDQGSLCTSFVGTLQY as substrate after 60 mins in presence of ATP by ADP-Glo kinase assay
Target sequence in this assay (Q99558 whole entry): as the sequence (Q99558 whole entry, looked up) above

[6] = molecular target: T5, Inhibitor of nuclear factor kappa-B kinase subunit beta (Homo sapiens) (UniProt O14920); experiment: Inhibition of human IKKbeta at 100 uM using ERLLDDRHDSGLDSMKDEE as substrate after 60 mins in presence of ATP by ADP-Glo kinase assay relative to control
T5 sequence (whole entry): T3 sequence (O14920 whole entry)

[7] = molecular target: T6, Inhibitor of nuclear factor kappa-B kinase subunit epsilon (Homo sapiens, UniProt Q14164); experiment: Inhibition of human IKKepsilon using ERLLDDRHDSGLDSMKDEE as substrate after 60 mins in presence of ATP by ADP-Glo kinase assay
T6 sequence (Q14164 whole entry): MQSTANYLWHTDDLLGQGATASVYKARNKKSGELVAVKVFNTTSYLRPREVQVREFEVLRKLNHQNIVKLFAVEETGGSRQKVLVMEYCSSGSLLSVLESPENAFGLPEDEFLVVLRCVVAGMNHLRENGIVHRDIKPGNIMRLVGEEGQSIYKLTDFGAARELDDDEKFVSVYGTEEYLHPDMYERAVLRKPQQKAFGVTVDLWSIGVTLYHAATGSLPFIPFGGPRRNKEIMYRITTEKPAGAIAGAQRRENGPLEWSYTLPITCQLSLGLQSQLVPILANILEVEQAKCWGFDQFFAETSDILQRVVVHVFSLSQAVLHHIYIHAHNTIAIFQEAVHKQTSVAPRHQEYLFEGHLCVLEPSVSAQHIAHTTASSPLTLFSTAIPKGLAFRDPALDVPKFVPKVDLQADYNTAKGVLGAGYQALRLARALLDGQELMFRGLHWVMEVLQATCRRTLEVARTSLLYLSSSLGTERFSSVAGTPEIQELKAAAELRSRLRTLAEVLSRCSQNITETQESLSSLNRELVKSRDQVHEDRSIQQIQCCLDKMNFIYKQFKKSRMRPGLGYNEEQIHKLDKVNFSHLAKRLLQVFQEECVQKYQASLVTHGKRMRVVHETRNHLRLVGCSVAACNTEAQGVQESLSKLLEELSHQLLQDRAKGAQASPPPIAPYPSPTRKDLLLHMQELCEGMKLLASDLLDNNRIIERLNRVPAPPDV

Compound | inhibition [1] [%] | inhibition [2] [%] | IC50 (MDA-MB-231) [µM] | IC50 [3] [µM] | IC50 [4] [µM] | IC50 [5] [µM] | inhibition [6] [%] | IC50 [7] [µM]
O=C(Nc1cc(C(F)(F)F)cc(C(F)(F)F)c1)c1cc(Cl)ccc1O [IMD-0354] | 3.45 | 13.8 | 0.85 | > 100 | > 100 | > 100 | 5.43 | > 100
O=C(Nc1cc(C(F)(F)F)cc(C(F)(F)F)c1)c1nsnc1O | 25.2 | 4.34 | 53 | > 100 | > 100 | > 100 |  | > 100

— ChEMBL document CHEMBL4261552, “4-Hydroxy-N-[3,5-bis(trifluoromethyl)phenyl]-1,2,5-thiadiazole-3-carboxamide: a novel inhibitor of the canonical NF-κB cascade” (Medchemcomm, 2017)
